Shown are actives, neighbours in structure and some others; about 3.1% of the full set was active somewhere.
PAFAH1B3 FP inh = PAFAH1B3 enzyme inhibitors, primary screen, biochemical, fluorescence polarization, human. Platelet-activating factor acetylhydrolase IB subunit alpha1 (Homo sapiens), Q15102. recombinant PAFAH1B3, FP-rhodamine probe. inhibition, % at 3.39 µM. 340,000 tested, 0.28% active. AID 492972, 2010;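 active means inhibition above the screen-wide average of all tested compounds plus 3 SD, cut at about 25% in these data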;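 further: 0% = enzyme with DMSO only and 100% = wells lacking PAFAH1B3 protein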
PAFAH2 inh = PAFAH2 enzyme inhibitors, primary screen, biochemical, fluorescence polarization, human | AID 492956, 2010 | 340,000 tested, 0.99% active | recombinant PAFAH2, FP-rhodamine activity probe | Platelet-activating factor acetylhydrolase 2, cytoplasmic (Homo sapiens), Q99487 | inhibition, % at 3.39 µM;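 active means inhibition above the mean over all tested compounds plus 3 SD, cut at about 30% in these data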;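 further: inhibitors block probe labeling of enzyme so polarization drops; 0% = enzyme with DMSO and 100% = wells lacking PAFAH2 protein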
Apaf1 inhib = inhibitors of human Apaf-1 apoptosome, primary screen, biochemical, DEVD-Rh110 fluorescence, uHTS; reconstituted apoptosome caspase-3 activity; 330,000 tested, 0.71% active; Apoptotic protease-activating factor 1 (Homo sapiens), O14727; inhibition, % at 20 µM; active means inhibition of at least 40% at 20 µM;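 further: plate controls were DMSO wells for no effect and DEVD-CHO caspase inhibitor wells for full effect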
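Material: biochemical Apaf-1 apoptosome reconstitution. Medium: Hepes buffer, pH 7.5. Also added: cytochrome c activation, bis-DEVD rhodamine 110 substrate. Timing: 30 min compound preincubation, 50 min activation, room temperature. Measured by: rhodamine 110 fluorescence at Ex 480/Em 540 nm.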
PAFAH1B2 inh = PAFAH1B2 enzyme inhibitors, primary screen, biochemical, fluorescence polarization, human; recombinant PAFAH1B2, FP-rhodamine activity probe; 340,000 tested, 1.2% active; inhibition, % at 3.39 µM; AID 492953, 2010; Platelet-activating factor acetylhydrolase IB subunit alpha2 (Homo sapiens), P68402;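 active means inhibition above the mean of all tested compounds plus 3 SD, cut at about 24% in these data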;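 further: 0% = enzyme with DMSO and 100% = wells lacking PAFAH1B2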
Target sequence (P68402 whole entry, looked up): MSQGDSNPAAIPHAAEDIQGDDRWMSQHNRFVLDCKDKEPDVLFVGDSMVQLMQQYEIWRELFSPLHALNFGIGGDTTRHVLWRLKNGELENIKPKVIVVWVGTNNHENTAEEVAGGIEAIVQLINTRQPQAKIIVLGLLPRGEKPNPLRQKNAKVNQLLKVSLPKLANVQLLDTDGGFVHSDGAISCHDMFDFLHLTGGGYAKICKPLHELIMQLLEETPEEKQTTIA
pPAFAH inh = pPAFAH enzyme inhibitors, primary screen, biochemical, fluorescence polarization, human; Platelet-activating factor acetylhydrolase (Homo sapiens), Q13093; recombinant pPAFAH, FP-rhodamine probe fluorescence polarization; inhibition, % at 3.39 µM; 330,000 tested, 1.5% active;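 active means inhibition above the mean inhibition across the screen plus 3 SD, cut at about 25% in these data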;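 further: inhibitors block binding of the rhodamine activity-based probe so polarization drops; 0% = enzyme with DMSO and 100% = wells lacking pPAFAH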
Target sequence (Q13093 whole entry, looked up): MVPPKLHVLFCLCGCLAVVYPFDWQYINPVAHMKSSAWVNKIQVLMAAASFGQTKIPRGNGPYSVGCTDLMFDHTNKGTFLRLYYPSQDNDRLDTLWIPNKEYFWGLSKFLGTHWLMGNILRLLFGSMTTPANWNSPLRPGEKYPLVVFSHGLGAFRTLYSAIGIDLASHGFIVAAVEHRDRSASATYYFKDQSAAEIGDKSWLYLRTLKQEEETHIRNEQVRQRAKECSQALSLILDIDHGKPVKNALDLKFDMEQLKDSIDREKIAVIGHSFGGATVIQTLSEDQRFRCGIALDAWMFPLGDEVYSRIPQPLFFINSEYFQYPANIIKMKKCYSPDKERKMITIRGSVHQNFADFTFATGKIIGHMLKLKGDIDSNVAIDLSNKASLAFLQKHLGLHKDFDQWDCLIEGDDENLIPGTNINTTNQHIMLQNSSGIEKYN
PAFAH2 confirm = PAFAH2 enzyme inhibitors, confirmation, biochemical, fluorescence polarization, human. shares compounds with PAFAH2 inh. recombinant PAFAH2, FP-rhodamine activity probe. inhibition, % at 3.39 µM. 2,300 tested, 65% active. AID 493030, 2011;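 active means mean inhibition over three repeats above a set limit taken from the earlier primary screen, cut at about 30% in these data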;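 further: inhibitor blocks binding of rhodamine activity probe so polarization falls; 0% = enzyme with DMSO and 100% = wells lacking PAFAH2 protein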
* = called active by the depositor; nt = no result given.

SMILES	PAFAH1B3 FP inh	PAFAH2 inh	Apaf1 inhib	PAFAH1B2 inh	pPAFAH inh	PAFAH2 confirm
COc1cc(OC)c(C(=O)OCC(=O)NC23CC4CC(CC(C4)C2)C3)cc1OC	6.7	96.8*	5.6	0.6	5.4	81.6*
COc1cccc(/C=C/C(=O)OCC(=O)Nc2ccc(Cl)c(S(=O)(=O)N(C)C)c2)c1	-0.9	67.5*	6.7	-2.2	2.5	69.2*
COc1ccccc1NC(=O)CSc1nnc(Cc2cccs2)n1C	4.7	66.2*	19.8	3.3	1.4	0.8
C=CCn1c(SCC(=O)N(C)C2CCCCC2)nnc1C1CC1	6.6	34.3*	8.9	5.2	0.0	25.4
COc1ccc(NC(=O)COC(=O)C2CCCCC2)c([N+](=O)[O-])c1	1.0	29.7*	6.7	4.2	5.9	20.2
O=C(O)CC/C(=C/c1cccc(NC(=O)c2ccccc2Cl)c1)c1nc2ccccc2s1	2.3	-1.1	nt	-1.0	nt	nt
CC(=O)Oc1ccc2nc(/C=C/c3ccc(C=O)cc3)oc(=O)c2c1	16.0	3.3	-0.3	7.3	-2.9	nt
CCc1ccc(NC(=O)COC(=O)/C=C/c2ccco2)cc1	3.0	73.2*	8.7	2.2	15.2	73.4*
CCC(C)(C)NC(=O)C(c1cccc(OC)c1OC)N(C(=O)CCC(=O)Nc1cc(C)on1)C(C)C (stereo not drawn)	1.8	12.9	-0.3	8.7	0.8	nt
Cc1ccc(OCc2cc(C(=O)N3CCN(CC(=O)NC(C)C)CC3)no2)cn1	2.9	3.9	-1.1	1.2	3.8	nt
CCN(CC)S(=O)(=O)c1cccc(NC(=O)COC(=O)c2cc(C)oc2C)c1	-3.3	39.1*	13.5	-3.9	3.7	39.1*
O=C(Nc1ccc(Cl)cc1)[C@@H]1[C@@H]2C(=O)N(c3ccc(Cl)cc3)C(=O)[C@@H]2[C@H]2C=CC=NN21	2.9	33.4*	21.9	-1.8	23.9	-3.4
OCCN(CCO)c1ccc(C(c2ccc(Cl)cc2)c2ccc(N(CCO)CCO)cc2Cl)c(Cl)c1	8.7	2.8	-9.5	2.2	3.9	nt
CC1=NN(c2cc(Cl)c(S(=O)(=O)O)cc2Cl)C(=O)C1	16.8	-2.3	nt	8.8	nt	nt
O=C(COC(=O)C1CC1)Nc1ccc([N+](=O)[O-])cc1C(F)(F)F	4.8	53.0*	1.6	-3.6	13.3	44.6*
Cc1ccc(C)c(S(=O)(=O)N(C)c2ccc(OC(=O)C3CCN(C(=O)Nc4ccccc4)CC3)cc2)c1	3.5	32.1*	nt	-1.2	nt	17.0
CN(CC(=O)Nc1cccc(F)c1)C(=O)c1cc(S(=O)(=O)N2CCCCC2)ccc1N1CCOCC1	7.7	4.9	8.0	3.5	7.1	nt
Cn1cccc1C(=O)OCC(=O)Nc1ccc2c(c1)OCCO2	7.2	49.1*	2.6	4.2	0.2	33.1*
O=C(c1cccnc1)N1CCN(S(=O)(=O)c2cccc(Cl)c2)CC1	2.8	-0.9	2.1	1.9	nt	nt
COc1ccc(C(=O)OCC(=O)Nc2cccc(C(C)=O)c2)c(OC)c1OC	7.8	83.0*	6.2	0.4	10.3	85.9*
O=C(OCC(=O)N1CCc2ccccc2C1)c1ccc(O)cc1	11.1	46.8*	3.5	10.5	2.9	30.5*
Cc1ccc(Cl)cc1NC(=O)COC(=O)C1CC1	1.6	20.1	9.9	-0.4	-3.9	nt
O=c1oc(-c2ccc([N+](=O)[O-])cc2)nc2ccccc12	3.2	74.2*	6.2	-4.6	3.7	82.0*
Cc1ccc(NC(=O)COC(=O)c2ccc(-n3nc(C)cc3C)cc2)c(F)c1	-0.2	41.8*	15.2	2.8	18.8	42.5*
COc1ccccc1C(=O)OCC(=O)NC(=O)NC1CCCCC1	0.4	14.1	11.9	3.0	nt	nt
SMILES	PAFAH1B3 FP inh	PAFAH2 inh	Apaf1 inhib	PAFAH1B2 inh	pPAFAH inh	PAFAH2 confirm
O=C(c1cnn2c(C(F)(F)F)cc(-c3ccccc3)nc12)N1CCCc2ccccc21	-1.1	38.6*	1.5	1.5	6.3	39.0*
O=c1oc(-c2cccs2)nc2ccccc12	19.3	56.3*	19.3	6.0	-0.6	34.6*
CC1CC(C)CN(C(=O)C(NS(=O)(=O)c2ccc(Br)s2)c2ccccc2)C1 (stereo not drawn)	0.5	8.2	28.3	14.7	5.0	nt
O=C(CCN1C(=O)/C(=C/c2ccco2)SC1=S)Nc1ccc(O)cc1C(=O)O	12.4	14.7	5.3	2.8	nt	nt
COC(=O)CCC(C(=O)CN1C(=O)c2ccccc2C1=O)N1C(=O)c2ccccc2C1=O (stereo not drawn)	1.3	5.3	nt	2.6	nt	nt
CC(C)c1ccc(NC(=S)N2CCN(S(=O)(=O)c3ccccc3)CC2)cc1	9.1	-5.0	23.0	8.8	21.6	nt
O=C1c2cccc3c(N4CCCCC4)ccc(c23)C(=O)N1c1ccccn1	-6.4	1.1	11.4	2.9	3.7	nt
CCOC(=O)[C@@H]1[C@H]2COc3ccccc3[C@H]2N2C(=O)N(c3ccc(Cl)cc3)C(=O)[C@]12C	2.5	5.8	15.6	10.2	2.3	nt
Cn1c(N)c(C(=O)COC(=O)Cc2ccc(Cl)cc2)c(=O)n(C)c1=O	0.6	1.0	2.3	5.4	nt	nt
COc1ccc(C(=O)OCC2CC(c3ccccc3)N(C)O2)cc1 (stereo not drawn)	12.9	56.3*	-0.4	3.5	11.3	44.7*
CC(=O)Nc1ccc(S(=O)(=O)Nc2ccc3c(c2)C(=O)OC3)cc1	nt	nt	-15.5	nt	0.6	nt
CC(C)n1c(N2CCN(C(=O)N3CCCCC3)CC2)nc2ccccc21	0.8	32.8*	0.3	7.4	8.2	18.2
O=C(COC(=O)c1ccc(O)cc1)Nc1cccc(S(=O)(=O)N2CCCCC2)c1	-5.8	52.5*	1.0	-0.6	6.2	55.3*
O=C(COC(=O)c1ccccc1Br)NC1CCCC1	4.0	51.9*	5.5	5.7	7.3	35.0*
COc1cccc(C(=O)O/N=C(\N)CS(=O)(=O)c2ccccc2)c1	0.9	64.4*	-7.5	-1.5	20.6	45.2*
CNS(=O)(=O)c1cccc(C(=O)OCC(=O)Nc2ccc(OC)cc2[N+](=O)[O-])c1	3.0	31.2*	4.0	-1.5	8.4	26.8
CC(=O)Oc1ccc2nc(-c3ccc(Br)o3)oc(=O)c2c1	-0.8	46.1*	7.0	7.4	6.1	44.9*
CN(CC(=O)Nc1ccc(N2CCOCC2)cc1)C(=O)CCc1cc(C(C)(C)C)c(O)c(C(C)(C)C)c1	4.9	5.1	19.8	4.2	-0.2	nt

Compound activity (PubChem)
